Data reported in ChEMBL document CHEMBL1817584, “Synthesis of novel fluconazoliums and their evaluation for antibacterial and antifungal activities” (2011).

How the values were obtained:
Type in all cases: functional
Aspergillus fumigatus = assay: Antifungal activity against Aspergillus fumigatus ATCC 96918 after 24 hrs by twofold serial dilution method; details: ATCC 96918, 24 h
How it was run: (§1)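 A fungal spore suspension was made in sterile distilled water from a 1-day-old culture grown on Sabouraud agar, then tested against serial dilutions of compounds (DMSO stocks) to determine MIC.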

Pseudomonas aeruginosa [1] = assay: Ratio of Chloromycin MIC to compound MIC for Pseudomonas aeruginosa ATCC 27853
Bacillus subtilis [2] = assay: Antibacterial activity against Bacillus subtilis ATCC 21216 after 24 hrs by twofold serial dilution method; details: ATCC 21216, 24 h
How it was run: (§2)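 Each bacterial suspension was adjusted with sterile saline to 1 × 10⁵ CFU. Compounds were first dissolved in DMSO as stock solutions, then diluted in Mueller–Hinton broth in twofold steps (8, 4, 2, 1, 0.5, 0.25). Dilutions were inoculated and incubated at 37 °C for 24 h, and MIC was read. DMSO plus inoculum without drug served as a solvent control.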

Pseudomonas aeruginosa [3] = assay: Antibacterial activity against Pseudomonas aeruginosa ATCC 27853 after 24 hrs by twofold serial dilution method; details: ATCC 27853, 24 h; how it was run: as §2
Candida albicans = assay: Antifungal activity against Candida albicans ATCC 76615 after 24 hrs by twofold serial dilution method; details: ATCC 76615, 24 h; how it was run: as §1
Bacillus [4] = assay: Antibacterial activity against Bacillus proteus ATCC 13315 after 24 hrs by twofold serial dilution method; details: ATCC 13315, 24 h; how it was run: as §2
Staphylococcus aureus [5] = assay: Ratio of Chloromycin MIC to compound MIC for Staphylococcus aureus ATCC 6538
Bacillus [6] = assay: Ratio of Chloromycin MIC to compound MIC for Bacillus proteus ATCC 13315
Escherichia coli [7] = assay: Ratio of Chloromycin MIC to compound MIC for Escherichia coli ATCC 8099
Bacillus subtilis [8] = assay: Ratio of Chloromycin MIC to compound MIC for Bacillus subtilis ATCC 21216
Staphylococcus aureus [9] = assay: Antibacterial activity against Staphylococcus aureus ATCC 6538 after 24 hrs by twofold serial dilution method; details: ATCC 6538, 24 h; how it was run: as §2
Staphylococcus aureus [10] = assay: Antibacterial activity against methicillin-resistant Staphylococcus aureus N315 after 24 hrs by twofold serial dilution method; details: N315, 24 h
How it was run: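 Compounds were dissolved in DMSO as stock, then diluted twofold in Mueller–Hinton broth. Chloromycin and norfloxacin were run as reference drugs. The inoculum was adjusted in sterile saline to 1 × 10⁵ CFU, and a DMSO-plus-inoculum well served as solvent control. Plates were incubated at 37 °C for 24 h and read as MIC.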

Escherichia coli [11] = assay: Antibacterial activity against Escherichia coli ATCC 8099 after 24 hrs by twofold serial dilution method; details: ATCC 8099, 24 h; how it was run: as §2
Staphylococcus aureus [12] = assay: Ratio of Norfloxacin MIC to compound MIC for Staphylococcus aureus ATCC 6538

SMILES	MIC (Aspergillus fumigatus)	Ratio (Pseudomonas aeruginosa [1])	MIC (Bacillus subtilis [2])	MIC (Pseudomonas aeruginosa [3])	MIC (Candida albicans)	MIC (Bacillus [4])	Ratio (Staphylococcus aureus [5])	Ratio (Bacillus [6])	Ratio (Escherichia coli [7])	Ratio (Bacillus subtilis [8])	MIC (Staphylococcus aureus [9])	MIC (Staphylococcus aureus [10])	MIC (Escherichia coli [11])	Ratio (Staphylococcus aureus [12])
OC(Cn1c[n+](CCOc2ccc3ccccc3c2)cn1)(Cn1c[n+](CCOc2ccc3ccccc3c2)cn1)c1ccc(F)cc1F.[Br-].[Br-]	128 µg/mL	4	64 µg/mL	8 µg/mL	8 µg/mL	4 µg/mL	4	4	4	4	4 µg/mL	32 µg/mL	2 µg/mL	
CCCCCCCC[n+]1cnn(CC(O)(Cn2c[n+](CCCCCCCC)cn2)c2ccc(F)cc2F)c1.[Br-].[Br-]	128 µg/mL		32 µg/mL	8 µg/mL	2 µg/mL	64 µg/mL	64				1 µg/mL	8 µg/mL	1 µg/mL	8
